ChEMBL document CHEMBL4118190, “An SAR study of hydroxy-trifluoromethylpyrazolines as inhibitors of Orai1-mediated store operated Ca2+ entry in MDA-MB-231 breast cancer cells using a convenient Fluorescence Imaging Plate Reader assay” (Bioorg Med Chem, 2018)

How the values were obtained:
Type in all cases: cell-based
[1] = biological target: T1, Calcium release-activated calcium channel protein 1 (Homo sapiens, UniProt Q96D31); assay: Inhibition of […] Orai1-medited store operated calcium entry in human MDA-MB-231 cells at 100 uM pretreated for 15 mins followed by BAPTA addition by PBX dye based FLIPR assay relative to control
Summary of the method: (§1)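 MDA-MB-231 cells seeded 2×10^3/well and used 3 days later. Loaded 1 h at 37 °C with 2 µM PBX calcium dye, 5% signal enhancer and 500 µM probenecid in PSS, pH 7.3. Compound pretreated 15 min at room temperature. Then 500 µM BAPTA, 10 µM CPA, and 0.5 mM CaCl2 700 s after CPA. Read-out: peak 2 height as % inhibition vs DMSO. 95% CI, n = 4.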
Target sequence in this assay (Q96D31 whole entry, looked up): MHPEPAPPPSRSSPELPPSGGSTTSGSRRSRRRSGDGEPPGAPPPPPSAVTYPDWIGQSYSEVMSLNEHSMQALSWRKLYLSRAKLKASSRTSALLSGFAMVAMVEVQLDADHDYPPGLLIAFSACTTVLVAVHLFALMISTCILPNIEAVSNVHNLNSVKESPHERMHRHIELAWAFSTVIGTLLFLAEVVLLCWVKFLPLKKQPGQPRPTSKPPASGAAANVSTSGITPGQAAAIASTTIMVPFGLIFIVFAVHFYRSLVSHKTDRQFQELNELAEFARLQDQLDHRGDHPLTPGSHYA

[2] = test system: MDA-MB-231; assay: Inhibition of endoplasmic reticulum calcium channel in human MDA-MB-231 cells assessed as reduction in endoplasmic reticulum intracellular calcium release at 100 uM pretreated for 15 mins followed by SERCA inhibitor CPA addition measured after 700 secs by PBX dye based FLIPR assay relative to control
Summary of the method: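 Same MDA-MB-231 PBX-dye FLIPR protocol: 15 min compound pretreatment at room temperature, then BAPTA (500 µM) and CPA (10 µM) to deplete ER stores. Peak 1 height after CPA addition (ER Ca2+ release) expressed as % inhibition relative to the DMSO control. Excitation 470–495 nm, emission 515–575 nm.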

[3] = biological target: T1, Calcium release-activated calcium channel protein 1; assay: Inhibition of […] Orai1-medited store operated calcium entry in human MDA-MB-231 cells pretreated for 15 mins followed by BAPTA addition by PBX dye based FLIPR assay; summary of the method: as §1
Target sequence in this assay (Q96D31 whole entry): as the sequence (Q96D31 whole entry, looked up) above

[4] = biological target: T1, Calcium release-activated calcium channel protein 1; assay: Inhibition of […] Orai1-medited store operated calcium entry in human MDA-MB-231 cells at 10 uM pretreated for 15 mins followed by BAPTA addition by PBX dye based FLIPR assay relative to control; summary of the method: as §1
Target sequence in this assay (Q96D31 whole entry, looked up): as above

[5] = biological target: T1, Calcium release-activated calcium channel protein 1; assay: Inhibition of […] Orai1-medited store operated calcium entry in human MDA-MB-231 cells at 30 uM pretreated for 15 mins followed by BAPTA addition by PBX dye based FLIPR assay relative to control; summary of the method: as §1
Target sequence in this assay (Q96D31 whole entry, looked up): as above

[6] = biological target: T1, Calcium release-activated calcium channel protein 1; assay: Inhibition of […] Orai1-medited store operated calcium entry in human MDA-MB-231 cells at 300 uM pretreated for 15 mins followed by BAPTA addition by PBX dye based FLIPR assay relative to control; summary of the method: as §1
Target sequence in this assay (Q96D31 whole entry, looked up): as above

Row | SMILES | inhibition [1] [%] | IC50 [3] [µM] | inhibition [4] [%] | inhibition [5] [%] | inhibition [6] [%] | inhibition [2] [%]
1 | O=C(Cc1ccccc1)N1N=C(C(F)(F)F)CC1(O)c1ccccc1[N+](=O)[O-] (stereo unspecified) | 30 | – | – | – | – | 20
2 | Cc1cccc(C2=NN(C(=O)Cc3ccc(Cl)cc3)C(O)(C(F)(F)F)C2)c1 (stereo unspecified) | – | 60 | – | – | – | < 10
3 | Cc1ccccc1C1=NN(C(=O)CC2CCCCC2)C(O)(C(F)(F)F)C1 (stereo unspecified) | < 10 | – | – | – | – | < 10
4 | COc1ccc(CC(=O)N2N=C(c3cccc(C)c3)CC2(O)C(F)(F)F)cc1 (stereo unspecified) | – | 33 | – | – | – | < 10
5 | COc1ccc(CC(=O)N2N=C(c3ccccc3C)CC2(O)C(F)(F)F)cc1 (stereo unspecified) | 30 | – | – | – | – | < 10
6 | CC(=O)Nc1ccc(C2=NN(C(=O)Cc3ccccc3)C(O)(C(F)(F)F)C2)cc1 (stereo unspecified) | < 10 | – | – | – | – | < 10
7 | Cc1ccccc1C1(O)CC(C(F)(F)F)=NN1C(=O)CC1CCCCC1 (stereo unspecified) | 20 | – | – | – | – | < 10
8 | Cc1cccc(CC(=O)N2N=C(c3cccc(C)c3)CC2(O)C(F)(F)F)c1 (stereo unspecified) | – | 45 | – | – | – | < 10
9 | Cc1cccc(C2=NN(C(=O)Cc3ccccc3C)C(O)(C(F)(F)F)C2)c1 (stereo unspecified) | < 10 | – | – | – | – | < 10
10 | COc1cccc(CC(=O)N2N=C(c3cccc(C)c3)CC2(O)C(F)(F)F)c1 (stereo unspecified) | – | 32 | – | – | – | < 10
11 | O=C(Cc1ccccc1)N1N=C(c2ccc3c(c2)CCCC3)CC1(O)C(F)(F)F (stereo unspecified) | 50 | 89 | – | – | – | < 10
12 | Cc1ccc(CC(=O)N2N=C(c3ccccc3C)CC2(O)C(F)(F)F)cc1 (stereo unspecified) | – | 55 | – | – | – | < 10
13 | Cc1cccc(C2=NN(C(=O)Cc3cccc(Cl)c3)C(O)(C(F)(F)F)C2)c1 (stereo unspecified) | – | 75 | – | – | – | < 10
14 | Cc1cccc(C2=NN(C(=O)COc3ccccc3)C(O)(C(F)(F)F)C2)c1 (stereo unspecified) | < 10 | – | – | – | – | < 10
15 | Cc1cccc(C2=NN(C(=O)CC3CCCCC3)C(O)(C(F)(F)F)C2)c1 (stereo unspecified) | < 10 | – | – | – | – | < 10
16 | N#Cc1ccc(C2=NN(C(=O)Cc3ccccc3)C(O)(C(F)(F)F)C2)cc1 (stereo unspecified) | < 10 | – | – | – | – | < 10
17 | COc1cccc(CC(=O)N2N=C(c3ccccc3C)CC2(O)C(F)(F)F)c1 (stereo unspecified) | 60 | – | – | – | – | < 10
18 | O=C(Cc1ccccc1)N1N=C(c2ccc(N3CCOCC3)cc2)CC1(O)C(F)(F)F (stereo unspecified) | < 10 | – | – | – | 50 | < 10
19 | Cc1cccc(C2=NN(C(=O)c3ccccc3)C(O)(C(F)(F)F)C2)c1 (stereo unspecified) | 30 | – | – | – | – | < 10
20 | O=C(Cc1ccccc1)N1N=C(c2ccc([N+](=O)[O-])cc2)CC1(O)C(F)(F)F (stereo unspecified) | < 10 | – | – | – | – | < 10
21 | O=C(Cc1ccccc1)N1N=C(c2cccc([N+](=O)[O-])c2)CC1(O)C(F)(F)F (stereo unspecified) | – | 89 | – | – | – | < 10
22 | Cc1ccccc1C1=NN(C(=O)Cc2ccc(Cl)cc2)C(O)(C(F)(F)F)C1 (stereo unspecified) | – | 47 | – | – | – | < 10
23 | O=C(Cc1ccccc1)N1N=C(c2cccc(OCCN3CCOCC3)c2)CC1(O)C(F)(F)F (stereo unspecified) | 50 | – | – | – | – | 50
24 | Cc1ccccc1C1(O)CC(C(F)(F)F)=NN1C(=O)c1ccccc1 (stereo unspecified) | – | – | 20 | – | – | < 10
25 | CS(=O)(=O)Nc1cccc(C2=NN(C(=O)Cc3ccccc3)C(O)(C(F)(F)F)C2)c1 (stereo unspecified) | – | – | – | 20 | – | < 10
26 | COc1ccccc1CC(=O)N1N=C(c2cccc(C)c2)CC1(O)C(F)(F)F (stereo unspecified) | 50 | – | – | – | – | < 10
27 | Cc1ccc(CC(=O)N2N=C(c3cccc(C)c3)CC2(O)C(F)(F)F)cc1 (stereo unspecified) | – | 42 | – | – | – | < 10
28 | Cc1cccc(C2(O)CC(C(F)(F)F)=NN2C(=O)c2ccccc2)c1 (stereo unspecified) | < 10 | – | – | – | – | < 10
29 | Cc1cccc(C2=NN(C(=O)Cc3ccccc3Cl)C(O)(C(F)(F)F)C2)c1 (stereo unspecified) | – | 42 | – | – | – | < 10

The next lines start with results.

Row | inhibition [1] [%] | IC50 [3] [µM] | inhibition [4] [%] | inhibition [5] [%] | inhibition [6] [%] | SMILES | inhibition [2] [%]
30 | < 10 | – | – | – | – | O=C(Cc1ccccc1)N1N=C(c2ccc(Br)cc2)CC1(O)C(F)(F)F (stereo unspecified) | < 10
31 | < 10 | – | – | – | – | Cc1ccc(C2=NN(C(=O)Cc3ccccc3)C(O)(C(F)(F)F)C2)cc1 (stereo unspecified) | < 10
32 | < 10 | – | – | – | – | O=C(Cc1ccccc1)N1N=C(c2ccccc2)CC1(O)C(F)(F)F (stereo unspecified) | < 10
33 | – | 42 | – | – | – | Cc1cccc(CC(=O)N2N=C(c3ccccc3C)CC2(O)C(F)(F)F)c1 (stereo unspecified) | < 10
34 | < 10 | – | – | – | – | O=C(Cc1ccccc1)N1N=C(c2ccc(F)cc2)CC1(O)C(F)(F)F (stereo unspecified) | < 10
35 | 36 to 37 | – | 14 | – | – | COc1cccc(C2=NN(C(=O)Cc3ccccc3)C(O)(C(F)(F)F)C2)c1 (stereo unspecified) | < 10
36 | – | 33 | – | – | – | O=C(Cc1ccccc1)N1N=C(c2ccccc2Cl)CC1(O)C(F)(F)F (stereo unspecified) | 50
37 | 50 | – | – | – | – | O=C(Cc1ccccc1)N1N=C(c2cccc(OC(F)(F)F)c2)CC1(O)C(F)(F)F (stereo unspecified) | < 10
38 | – | 48 | – | – | – | O=C(Cc1ccccc1)N1N=C(c2cccc(Cl)c2)CC1(O)C(F)(F)F (stereo unspecified) | < 10
39 | – | 47 | – | – | – | O=C(Cc1ccccc1)N1N=C(c2cccc(Br)c2)CC1(O)C(F)(F)F (stereo unspecified) | < 10
40 | 80 | 55 | – | – | – | O=C(Cc1ccccc1)N1N=C(c2cccc(F)c2F)CC1(O)C(F)(F)F (stereo unspecified) | < 10
41 | – | – | – | 60 | – | O=C(Cc1ccccc1)N1N=C(c2cccc(F)c2)CC1(O)C(F)(F)F (stereo unspecified) | < 10
42 | < 10 | – | – | – | – | O=C(Cc1ccccc1)N1N=C(c2cccnc2)CC1(O)C(F)(F)F (stereo unspecified) | < 10
43 | – | 30 | – | – | – | O=C(Cc1ccccc1)N1N=C(c2ccccc2Br)CC1(O)C(F)(F)F (stereo unspecified) | < 10
44 | < 10 | – | – | – | – | O=C(Cc1ccccc1)N1N=C(c2c(F)cccc2F)CC1(O)C(F)(F)F (stereo unspecified) | < 10
45 | < 10 | – | – | – | – | O=C(Cc1ccccc1)N1N=C(c2ccc(OC(F)(F)F)cc2)CC1(O)C(F)(F)F (stereo unspecified) | < 10
46 | – | – | – | 50 | – | Cc1ccccc1C1=NN(C(=O)Cc2ccccc2)C(O)(C(F)(F)F)C1 (stereo unspecified) | < 10
47 | 60 | 58 | – | – | – | O=C(Cc1ccccc1)N1N=C(c2ccc(Cl)cc2Cl)CC1(O)C(F)(F)F (stereo unspecified) | < 10
48 | 25 | – | – | – | – | COc1ccccc1C1=NN(C(=O)Cc2ccccc2)C(O)(C(F)(F)F)C1 (stereo unspecified) | < 10

Row | inhibition [1] [%] | IC50 [3] [µM] | inhibition [4] [%] | inhibition [5] [%] | inhibition [6] [%] | SMILES | inhibition [2] [%]
49 | 40 | – | – | – | – | O=C(Cc1ccccc1)N1N=C(c2ccccc2[N+](=O)[O-])CC1(O)C(F)(F)F (stereo unspecified) | < 10
50 | < 10 | – | – | – | – | COc1cccc(OC)c1C1=NN(C(=O)Cc2ccccc2)C(O)(C(F)(F)F)C1 (stereo unspecified) | < 10
51 | – | 79 | – | – | – | Cc1ccccc1C1=NN(C(=O)Cc2cccc(Cl)c2)C(O)(C(F)(F)F)C1 (stereo unspecified) | < 10
52 | 30 | – | – | – | – | O=C(Cc1ccccc1)N1N=C(c2ccccc2F)CC1(O)C(F)(F)F (stereo unspecified) | < 10
53 | < 10 | – | – | – | – | COc1ccc(C2=NN(C(=O)Cc3ccccc3)C(O)(C(F)(F)F)C2)cc1 (stereo unspecified) | < 10
54 | 20 | – | – | – | – | Cc1ccccc1C1=NN(C(=O)c2ccccc2)C(O)(C(F)(F)F)C1 (stereo unspecified) | < 10
55 | 20 | – | – | – | – | O=C(Cc1ccccc1)N1N=C(c2ccccn2)CC1(O)C(F)(F)F (stereo unspecified) | < 10
56 | – | – | – | 60 | – | O=C(Cc1ccccc1)N1N=C(c2cccc(NC(=O)C(F)(F)F)c2)CC1(O)C(F)(F)F (stereo unspecified) | < 10
57 | 60 | 54 | – | – | – | O=C(Cc1ccccc1)N1N=C(c2cc(Cl)ccc2Cl)CC1(O)C(F)(F)F (stereo unspecified) | < 10
58 | – | 29 | – | – | – | O=C(Cc1ccccc1)N1N=C(c2cccc(C(F)(F)F)c2)CC1(O)C(F)(F)F (stereo unspecified) | < 10
59 | < 10 | – | – | – | – | O=C(Cc1ccccc1)N1N=C(c2ccccc2OC(F)(F)F)CC1(O)C(F)(F)F (stereo unspecified) | < 10
60 | – | 105 | – | – | – | Cc1ccccc1C1=NN(C(=O)COc2ccccc2)C(O)(C(F)(F)F)C1 (stereo unspecified) | < 20
61 | – | 36 | – | – | – | Cc1cccc(C2=NN(C(=O)Cc3ccccc3)C(O)(C(F)(F)F)C2)c1 (stereo unspecified) | < 10
62 | < 10 | – | – | – | 50 | O=C(Cc1ccccc1)N1N=C(c2ccncc2)CC1(O)C(F)(F)F (stereo unspecified) | < 10
63 | < 10 | – | – | – | – | N#Cc1cccc(C2=NN(C(=O)Cc3ccccc3)C(O)(C(F)(F)F)C2)c1 (stereo unspecified) | < 10
64 | 20 | – | – | – | – | Cc1ccccc1CC(=O)N1N=C(c2ccccc2C)CC1(O)C(F)(F)F (stereo unspecified) | < 10
65 | 60 | – | – | – | – | COc1ccccc1CC(=O)N1N=C(c2ccccc2C)CC1(O)C(F)(F)F (stereo unspecified) | < 10
66 | – | 40 | – | – | – | Cc1ccccc1C1=NN(C(=O)Cc2ccccc2Cl)C(O)(C(F)(F)F)C1 (stereo unspecified) | < 10
67 | < 10 | – | – | – | – | O=C(Cc1ccccc1)N1N=C(c2ccc(Cl)cc2)CC1(O)C(F)(F)F (stereo unspecified) | < 10
